In the RNAGym collection of RNA variant scans (doi:10.1126/science.aae0568):
This sample holds only a part of the variants without activity.

B1: tRNA (parent)
chain: GUUCCGUUGGCGUAAUGGUAACGCGUCUCCCUCCUAAGGAGAAGACUGCGGGUUCGAGUCCCGUACGGAACG

Variants of: B1
Assay: yeast fitness relative to wild type (ratio to wild type); higher = fitter; tRNA-Arg(CCU), competitive growth, 37 C, YPD
How it was run: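 Variants of the tRNA-Arg(CCU) gene were chemically synthesised with a 3% per-site mutation rate across 69 sites and placed at the native genomic locus in Saccharomyces cerevisiae. Six parallel replicates of the pooled strains were competed in YPD at 37°C for 24 hours, and gene amplicons from the start and end populations were read by 100-nucleotide paired-end sequencing. Darwinian fitness relative to wild type was derived from changes in genotype frequencies. Genotypes required ≥ 100 starting reads, and estimates < 0.5 were set to 0.5.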

Variant	yeast fitness
C4U A45U A69U	0.827
C4U A45U C66U	0.656
C4U A57C C61U A70U	≤ 0.5
C4U A57C C62U	0.601
C4U A57C G58A	0.58
C4U A57G C61U	0.675
C4U A57U U59C	0.54
C4U A65C A70G	0.75
C4U A65C G68A	1.03
C4U A65G C66U	0.787
C4U A65U	1.04
C4U A69C	1.02
C4U A69U	1.02
C4U A70C	0.989
C4U A70U	1.02
C4U C5A A21G A43U C46U G51C C55U A65C	≤ 0.5
C4U C5A A36U G39C A65C	≤ 0.5
C4U C5A C33U C66U	≤ 0.5
C4U C5A C46U	0.655
C4U C5A C60A C62U U64C G68A A69C	0.579
C4U C5A C60G	≤ 0.5
C4U C5A U13A C31U C34U	0.544
C4U C5A U13A C31U C34U C55A G58A	≤ 0.5
C4U C5A U13A C31U C34U C66U	≤ 0.5

Variant	yeast fitness
C4U C5G	0.95
C4U C5G A15U C22G C30U U53G G58A U59A	0.603
C4U C5G A20G C29U G48C G63C	≤ 0.5
C4U C5G A37C G58A C62U	≤ 0.5
C4U C5G C11A C66A	≤ 0.5
C4U C5G C27A	≤ 0.5
C4U C5G C29G C31G A37C A57G C66A	≤ 0.5
C4U C5G C29U	0.541
C4U C5G C29U A65G	≤ 0.5
C4U C5G C34U U54A G67U	≤ 0.5
C4U C5G C60G	≤ 0.5
C4U C5G G10A C24U A36C G56A	0.651
C4U C5G G48C	0.655
C4U C5G U7C C24G A43C	≤ 0.5
C4U C5G U16C C24G A42C	0.504
C4U C5G U16C C24G A42C G56A	≤ 0.5
C4U C5G U16C C24G A42C G58A	0.571
C4U C5G U16C C24G A42U A43G	≤ 0.5
C4U C5G U28C	0.783
C4U C5G U28C A65G	0.562
C4U C5U A36U	0.625
C4U C5U A37U C46U C61U C66U	≤ 0.5
C4U C5U C27G C31G	≤ 0.5
C4U C5U C46G	0.515

Variant	yeast fitness
C4U C5U G9A G10A A15C C46A	0.619
C4U C5U G12A A21C C27U	≤ 0.5
C4U C5U G18A G25A C33U G48A G52A A65C G68A	≤ 0.5
C4U C5U G18A G25A C33U G48A G52A A69U	≤ 0.5
C4U C5U G48A G51C	≤ 0.5
C4U C11A	0.61
C4U C11A A37C A57G	≤ 0.5
C4U C11A A37C C49U C60G A70C	≤ 0.5
C4U C11A A42G G48C G63U G67A	≤ 0.5
C4U C11A A70G	≤ 0.5
C4U C11A C27A C62A	≤ 0.5
C4U C11A C29U C49A	≤ 0.5
C4U C11A C46U	0.661
C4U C11A G12A G48A G67A	≤ 0.5
C4U C11A G39A G51A	≤ 0.5
C4U C11A U26G G50C	0.536
C4U C11A U28A C31U G51C	0.622
C4U C11A U28G C31U G51C	≤ 0.5
C4U C11G	0.692
C4U C11G A42G C49U A70U	≤ 0.5
C4U C11G A45U C49U C61G	≤ 0.5
C4U C11G A45U C61G	0.518
C4U C11G C22G C55G G63C	≤ 0.5
C4U C11G C24A C29U	≤ 0.5

Variant	yeast fitness
C4U C11G C29A	0.597
C4U C11G C29U G48A G52A	≤ 0.5
C4U C11G C29U U35C	≤ 0.5
C4U C11G C30G	≤ 0.5
C4U C11G C30G U47C	≤ 0.5
C4U C11G C34U C55A A65U A70G	≤ 0.5
C4U C11G C34U C60A	≤ 0.5
C4U C11G C34U U53C	≤ 0.5
C4U C11G C49U C61A	≤ 0.5
C4U C11G C55U G58A	≤ 0.5
C4U C11G C66A	≤ 0.5
C4U C11G G18A G23C U47G G50A	≤ 0.5
C4U C11G G18C U47A A69U	0.699
C4U C11G G41A	≤ 0.5
C4U C11U	0.969
C4U C11U A15G	0.713
C4U C11U A15G C34U	≤ 0.5
C4U C11U A45C	0.7
C4U C11U A45C G48A G56C	≤ 0.5
C4U C11U A45G	0.687
C4U C11U A57G	0.684
C4U C11U A65U	0.669
C4U C11U G25C G41A A57C G58A	≤ 0.5
C4U C11U G25C G41A G58C	≤ 0.5

Variant	yeast fitness
C4U C11U G25C G41A U54C	≤ 0.5
C4U C11U U28A C29G G51A G56A G67C	≤ 0.5
C4U C22A C27U A69U	0.512
C4U C22A U35A C49G G63C	≤ 0.5
C4U C22G	0.943
C4U C22G C24U C62G	≤ 0.5
C4U C22G C60G	≤ 0.5
C4U C22G G50C	0.533
C4U C22G G56A	0.76
C4U C22G G67A	0.689
C4U C22G U35C	0.641
C4U C22G U54A	0.558
C4U C22U C24G A37G	≤ 0.5
C4U C22U C31A U32C A43U	≤ 0.5
C4U C22U C31U	0.645
C4U C22U C31U A57U	≤ 0.5
C4U C22U C31U C60G	0.545
C4U C22U C31U C60G A70G	0.52
C4U C22U C33U A42C	0.668
C4U C22U C34A	0.548
C4U C22U C66U	0.624
C4U C22U G25A C31U C60G A70G	≤ 0.5
C4U C22U U35C G56A A70C	≤ 0.5
C4U C24A A57G A70C	≤ 0.5

Variant	yeast fitness
C4U C24A C30G	0.554
C4U C24A C31A A40U A42C C49A	≤ 0.5
C4U C24A C55A C62U A65C	≤ 0.5
C4U C24A C60A	0.724
C4U C24A C60G C66U	≤ 0.5
C4U C24A U47G	≤ 0.5
C4U C24A U59A	0.65
C4U C24G A42C	≤ 0.5
C4U C24G A43G G63U U64A	≤ 0.5
C4U C24G A57G	≤ 0.5
C4U C24G C55G U64A	≤ 0.5
C4U C24G G50A	≤ 0.5
C4U C24G G58C	≤ 0.5
C4U C24G U26A U28G U47C	≤ 0.5
C4U C24G U35C A57G	≤ 0.5
C4U C24U A36C C49U	≤ 0.5
C4U C24U A36C C62G C66A	≤ 0.5
C4U C24U A36C G63C C66G	≤ 0.5
C4U C24U A43G	0.555
C4U C24U A43G G51C U54C	≤ 0.5
C4U C24U A69C	0.677
C4U C24U C31A G56C	0.63
C4U C24U C66U A70C	0.51
C4U C24U G56A C60A	≤ 0.5

Variant	yeast fitness
C4U C24U G56C	0.505
C4U C24U U28C C30A	0.636
C4U C27A A40C	≤ 0.5
C4U C27G A43U C55G	≤ 0.5
C4U C27G A45C C55U	0.559
C4U C27G A45C C55U C66A	≤ 0.5
C4U C27G A45C C55U G67C	≤ 0.5
C4U C27G A45C G58A C62G	≤ 0.5
C4U C27G G63A	≤ 0.5
C4U C27G U53A	≤ 0.5
C4U C27U A43G	0.649
C4U C27U A57U	0.532
C4U C27U C29G A42C	≤ 0.5
C4U C27U C33A A45C U54A	≤ 0.5
C4U C27U G56A	0.694
C4U C27U U32C	0.615
C4U C27U U53G	≤ 0.5
C4U C29A A36C A40U G51A	0.588
C4U C29A C31G A42C A45U A65C	≤ 0.5
C4U C29A C31G A42C A45U G51C	≤ 0.5
C4U C29A C61G A70U	0.588
C4U C29A G38A A69U	≤ 0.5
C4U C29A G41A	≤ 0.5
